Published values collected from several papers.
Target: Aurora kinase B (AURKB, Homo sapiens, UniProt Q96GD4)
Observed: enzyme activity

Structure (SMILES) | assay | setting | remaining activity
Cc1sc(C(=O)NC2COC2)cc1-n1cc(NC(=O)Nc2c(F)cccc2Cl)cn1 | inhibitor | 10 µM | 96.4%
Cc1nn(CC(F)(F)F)cc1Nc1ncc(Br)c(NCCCNC(=O)C2CCC2)n1 | inhibitor, radiometric | 1 µM | 38%
CC(C)(O)[C@H]1CC[C@H](Nc2ccc3ncc(-c4cccc(C(F)(F)F)c4)n3n2)CC1 | inhibitor | 1 µM | 82.1%
CN1CCc2cc(Nc3ncc(C4CC4)c(NCCCNC(=O)C4CCC4)n3)ccc2C1 | inhibitor, radiometric | 1 µM | 8%
Nc1nc(NC2CCCCC2)sc1C(=O)c1ccccc1 | inhibitor | 10 µM | 75%
FC(F)c1nc2ccccc2n1-c1nc(N2CCOCC2)nc(N2CCOCC2)n1 | inhibitor | 10 µM | 94%
Nc1ncnc2occ(-c3ccc(NC(=O)Nc4cc(C(F)(F)F)ccc4F)cc3)c12 | inhibitor | 20 µM | 0.1%
Cc1nn(CC(F)(F)F)cc1Nc1nccc(NCCc2cnc[nH]2)n1 | inhibitor, radiometric | 1 µM | 71%
Cc1ccc(Nc2nccc(N(C)c3ccc4c(C)n(C)nc4c3)n2)cc1S(N)(=O)=O | inhibitor | 0.5 µM | 64.6%
Cc1nn(CC(F)(F)F)cc1Nc1nccc(NCc2ccc(S(N)(=O)=O)cc2)n1 | inhibitor, radiometric | 1 µM | 82%
O=C(Nc1cnn(-c2csc(C(=O)NC3COC3)c2)c1)Nc1ccccc1Cl | inhibitor | 5 µM | 93%
COc1cc2c(N3CCN(C(=O)Nc4ccc(OC(C)C)cc4)CC3)ncnc2cc1OCCCN1CCCCC1 |  | 0.5 µM | 89.6%
CC(C)(C)c1nc2c(s1)c1nc(N)ncc1c1ccc(NS(=O)(=O)c3c(F)cccc3F)c(F)c12 | inhibitor, radiometric | 1 µM | 90%
Cc1nn(CC(F)(F)F)cc1Nc1ncc(Br)c(NCc2ccc(S(N)(=O)=O)cc2)n1 | inhibitor, radiometric | 1 µM | 87%
CC(C)(C)C(=O)c1sc(NC2CCCCC2)nc1N | inhibitor | 10 µM | 107%
O=c1cc(-c2cccc3c2Sc2ccccc2S3)oc(N2CCOCC2)c1 | inhibitor | 0.5 µM | 95.8%
O=C(NCCCNc1nc(Nc2cccc(NC(=O)N3CCCC3)c2)ncc1Br)C1CCC1 | inhibitor, radiometric | 1 µM | 5%
Oc1cccc(-c2nc(N3CCOCC3)c3oc4ncccc4c3n2)c1 | inhibitor | 10 µM | 95%
COc1cc(Nc2cnc(C#N)c(O[C@H](C)CN(C)C)n2)ncc1-c1cnn(C)c1 | inhibitor, radiometric | 1 µM | 42%
